According to ChEMBL document CHEMBL4177526, “Discovery and structure activity relationship of the first potent cryptosporidium FIKK kinase inhibitor” (Bioorg Med Chem, 2017):

What was measured:
[1] = molecular target: Serine/threonine-protein kinase Chk2 (Homo sapiens) (UniProt O96017); assay: Inhibition of human CHK2 (5 to 543 residues) assessed as residual activity at 500 nM in presence of 33P-ATP by filter binding assay relative to control
[2] = molecular target: Ribosomal protein S6 kinase alpha-1 (Homo sapiens) (UniProt Q15418); assay: Inhibition of human RSK1 (1 to 735 residues) assessed as residual activity at 500 nM in presence of 33P-ATP by filter binding assay relative to control
[3] = molecular target: RAC-beta serine/threonine-protein kinase (Homo sapiens) (UniProt P31751); assay: Inhibition of human PKBbeta (120 to 481 residues) assessed as residual activity at 500 nM in presence of 33P-ATP by filter binding assay relative to control
Chain of RAC-beta serine/threonine-protein kinase (Homo sapiens) (P31751 whole entry, the tested form may be a part): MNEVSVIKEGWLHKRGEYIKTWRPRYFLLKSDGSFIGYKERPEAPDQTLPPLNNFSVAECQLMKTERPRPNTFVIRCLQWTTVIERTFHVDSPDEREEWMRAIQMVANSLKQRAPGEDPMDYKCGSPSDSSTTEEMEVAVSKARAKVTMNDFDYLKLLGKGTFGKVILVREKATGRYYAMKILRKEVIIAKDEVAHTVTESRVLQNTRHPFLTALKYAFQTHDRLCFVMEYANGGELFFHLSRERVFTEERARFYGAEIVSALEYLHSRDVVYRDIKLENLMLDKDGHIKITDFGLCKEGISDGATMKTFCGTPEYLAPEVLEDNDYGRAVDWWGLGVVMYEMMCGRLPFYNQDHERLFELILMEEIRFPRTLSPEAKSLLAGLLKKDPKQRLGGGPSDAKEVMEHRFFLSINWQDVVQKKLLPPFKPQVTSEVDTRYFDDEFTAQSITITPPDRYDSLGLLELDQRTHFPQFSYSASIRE

[4] = Inhibition of Cryptosporidium parvum CDPK1 using PLARTLSVAGLPGKK peptide as substrate by NADH coupled LDH-PK ATPase assay
Procedure, shortened: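 NADH-coupled LDH-PK ATPase read-out with 1.2 nM recombinant CpCDPK1, 0.25 mM ATP, 0.1 mM Syntide 2.0 peptide and 2 mM CaCl2. Inhibitors were made as 10 mM DMSO stocks and tested in 2-fold serial dilutions. IC50 is the average of triplicate experiments.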

[5] = molecular target: Aurora kinase B (Homo sapiens) (UniProt Q96GD4); assay: Inhibition of human Aurora B (1 to 344 residues) assessed as residual activity at 500 nM in presence of 33P-ATP by filter binding assay relative to control
[6] = molecular target: Vascular endothelial growth factor receptor 2 (Homo sapiens) (UniProt P35968); assay: Inhibition of VEGFR2 (unknown origin) assessed as residual activity at 500 nM relative to control
Chain of Vascular endothelial growth factor receptor 2 (Homo sapiens) (P35968 whole entry, the tested form may be a part): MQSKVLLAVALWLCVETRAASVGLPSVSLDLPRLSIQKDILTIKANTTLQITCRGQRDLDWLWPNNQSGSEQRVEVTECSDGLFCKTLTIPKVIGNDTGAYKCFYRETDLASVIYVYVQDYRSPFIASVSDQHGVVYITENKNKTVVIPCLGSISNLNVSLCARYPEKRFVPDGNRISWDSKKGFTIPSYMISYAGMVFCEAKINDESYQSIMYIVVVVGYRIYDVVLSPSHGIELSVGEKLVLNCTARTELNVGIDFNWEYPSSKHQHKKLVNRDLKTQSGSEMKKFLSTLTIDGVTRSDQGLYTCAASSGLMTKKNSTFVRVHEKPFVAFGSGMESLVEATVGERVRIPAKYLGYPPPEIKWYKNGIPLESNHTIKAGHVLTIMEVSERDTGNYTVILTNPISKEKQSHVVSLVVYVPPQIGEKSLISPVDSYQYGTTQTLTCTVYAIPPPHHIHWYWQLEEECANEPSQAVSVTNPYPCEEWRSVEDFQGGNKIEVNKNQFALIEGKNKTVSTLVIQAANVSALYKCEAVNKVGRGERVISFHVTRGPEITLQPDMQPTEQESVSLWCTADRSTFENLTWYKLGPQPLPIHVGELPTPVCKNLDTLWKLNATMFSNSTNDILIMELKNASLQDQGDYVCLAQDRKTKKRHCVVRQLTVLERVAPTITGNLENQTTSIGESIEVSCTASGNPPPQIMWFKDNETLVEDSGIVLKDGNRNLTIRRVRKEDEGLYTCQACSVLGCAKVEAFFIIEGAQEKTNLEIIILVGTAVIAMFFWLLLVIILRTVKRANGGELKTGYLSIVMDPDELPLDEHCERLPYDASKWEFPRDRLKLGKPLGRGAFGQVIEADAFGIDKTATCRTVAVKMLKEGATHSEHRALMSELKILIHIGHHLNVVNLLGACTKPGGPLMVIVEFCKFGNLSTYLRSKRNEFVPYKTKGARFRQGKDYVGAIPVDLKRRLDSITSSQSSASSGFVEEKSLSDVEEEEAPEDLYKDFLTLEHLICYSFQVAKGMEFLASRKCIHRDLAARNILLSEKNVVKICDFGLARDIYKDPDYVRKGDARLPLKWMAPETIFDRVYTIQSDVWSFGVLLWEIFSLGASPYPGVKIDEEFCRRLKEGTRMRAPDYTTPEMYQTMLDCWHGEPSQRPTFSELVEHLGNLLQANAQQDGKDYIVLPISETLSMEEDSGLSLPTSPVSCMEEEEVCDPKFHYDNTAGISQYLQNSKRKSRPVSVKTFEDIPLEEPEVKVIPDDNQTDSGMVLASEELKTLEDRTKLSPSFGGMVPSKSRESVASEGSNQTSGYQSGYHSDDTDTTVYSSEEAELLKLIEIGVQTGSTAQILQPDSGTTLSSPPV

[7] = molecular target: Mitogen-activated protein kinase kinase kinase 9 (Homo sapiens) (UniProt P80192); assay: Inhibition of human MLK1 (132 to 413 residues) assessed as residual activity at 500 nM in presence of 33P-ATP by filter binding assay relative to control
[8] = molecular target: Serine/threonine-protein kinase BRSK1 (Homo sapiens) (UniProt Q8TDC3); assay: Inhibition of human BRSK1 (2 to 778 residues) assessed as residual activity at 500 nM in presence of 33P-ATP by filter binding assay relative to control
[9] = molecular target: Platelet-derived growth factor receptor alpha (Homo sapiens) (UniProt P16234); assay: Inhibition of human PDGFRalpha (551 to […] residues) assessed as residual activity at 500 nM in presence of 33P-ATP by filter binding assay relative to control
[10] = molecular target: Protein kinase C gamma type (Homo sapiens) (UniProt P05129); assay: Inhibition of human PKCgamma (1 to 697 residues) assessed as residual activity at 500 nM in presence of 33P-ATP by filter binding assay relative to control
[11] = tested on: RAC-alpha serine/threonine-protein kinase (Homo sapiens), P31749 [S473D]; assay: Inhibition of human PKBalpha S473D mutant (118 to 480 residues) assessed as residual activity at 500 nM in presence of 33P-ATP by filter binding assay relative to control
[12] = molecular target: Angiopoietin-1 receptor (Homo sapiens) (UniProt Q02763); assay: Inhibition of human TIE2 (771 to 1124 residues) assessed as residual activity at 500 nM in presence of 33P-ATP by filter binding assay relative to control
[13] = molecular target: Serine/threonine-protein kinase 3 (Homo sapiens) (UniProt Q13188); assay: Inhibition of human MST2 (2 to 491 residues) assessed as residual activity at 500 nM in presence of 33P-ATP by filter binding assay relative to control
Chain of Serine/threonine-protein kinase 3 (Homo sapiens) (Q13188 whole entry, the tested form may be a part): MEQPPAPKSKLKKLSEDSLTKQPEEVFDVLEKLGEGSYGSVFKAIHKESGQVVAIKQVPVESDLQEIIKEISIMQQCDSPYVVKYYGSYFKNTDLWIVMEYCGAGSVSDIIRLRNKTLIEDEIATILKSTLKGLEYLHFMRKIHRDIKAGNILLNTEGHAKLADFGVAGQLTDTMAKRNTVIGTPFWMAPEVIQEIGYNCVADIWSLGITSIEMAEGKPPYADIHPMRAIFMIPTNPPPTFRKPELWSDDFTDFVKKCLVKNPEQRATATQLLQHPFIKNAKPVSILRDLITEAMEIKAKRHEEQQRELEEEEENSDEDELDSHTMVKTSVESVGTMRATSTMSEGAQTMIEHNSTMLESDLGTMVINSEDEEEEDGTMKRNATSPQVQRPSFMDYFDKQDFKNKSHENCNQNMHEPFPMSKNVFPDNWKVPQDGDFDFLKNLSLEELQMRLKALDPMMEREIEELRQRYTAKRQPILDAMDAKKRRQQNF

[14] = molecular target: 3-phosphoinositide-dependent protein kinase 1 (Homo sapiens) (UniProt O15530); assay: Inhibition of human PDK1 (52 to 556 residues) assessed as residual activity at 500 nM in presence of 33P-ATP by filter binding assay relative to control
Chain of 3-phosphoinositide-dependent protein kinase 1 (Homo sapiens) (O15530 whole entry, the tested form may be a part): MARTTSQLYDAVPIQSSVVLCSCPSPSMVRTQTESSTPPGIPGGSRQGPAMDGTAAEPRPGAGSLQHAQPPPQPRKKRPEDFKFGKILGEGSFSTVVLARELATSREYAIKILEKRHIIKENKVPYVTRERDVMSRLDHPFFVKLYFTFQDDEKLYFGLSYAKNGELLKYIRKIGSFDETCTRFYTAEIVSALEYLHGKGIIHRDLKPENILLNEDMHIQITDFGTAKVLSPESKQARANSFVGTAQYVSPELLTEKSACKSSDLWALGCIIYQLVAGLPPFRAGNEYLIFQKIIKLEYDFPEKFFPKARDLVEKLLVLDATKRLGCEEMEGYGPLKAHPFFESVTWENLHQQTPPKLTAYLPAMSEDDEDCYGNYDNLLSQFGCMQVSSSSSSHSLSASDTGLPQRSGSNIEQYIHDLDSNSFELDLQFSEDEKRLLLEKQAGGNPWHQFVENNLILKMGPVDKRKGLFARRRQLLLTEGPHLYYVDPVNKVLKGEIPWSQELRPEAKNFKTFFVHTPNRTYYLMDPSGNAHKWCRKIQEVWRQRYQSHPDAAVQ

[15] = molecular target: Tyrosine-protein kinase BTK (Homo sapiens) (UniProt Q06187); assay: Inhibition of human BTK (2 to 659 residues) assessed as residual activity at 500 nM in presence of 33P-ATP by filter binding assay relative to control
[16] = molecular target: MAP kinase-activated protein kinase 3 (Homo sapiens) (UniProt Q16644); assay: Inhibition of human MAPKAPK3 (2 to 382 residues) assessed as residual activity at 500 nM in presence of 33P-ATP by filter binding assay relative to control
Chain of MAP kinase-activated protein kinase 3 (Homo sapiens) (Q16644 whole entry, looked up, the tested form may be a part): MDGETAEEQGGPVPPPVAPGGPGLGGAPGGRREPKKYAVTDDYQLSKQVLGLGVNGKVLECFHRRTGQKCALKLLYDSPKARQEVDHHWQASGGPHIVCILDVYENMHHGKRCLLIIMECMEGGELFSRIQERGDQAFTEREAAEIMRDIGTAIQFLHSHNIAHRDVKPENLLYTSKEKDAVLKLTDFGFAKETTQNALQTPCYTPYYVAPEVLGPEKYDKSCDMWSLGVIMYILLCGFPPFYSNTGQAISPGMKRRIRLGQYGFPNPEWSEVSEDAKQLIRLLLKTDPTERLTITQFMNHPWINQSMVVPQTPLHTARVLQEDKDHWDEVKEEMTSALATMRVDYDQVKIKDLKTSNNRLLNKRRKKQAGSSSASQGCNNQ

[17] = molecular target: cAMP-dependent protein kinase catalytic subunit alpha (Homo sapiens) (UniProt P17612); assay: Inhibition of human PKAalpha (2 to 351 residues) assessed as residual activity at 500 nM in presence of 33P-ATP by filter binding assay relative to control
[18] = molecular target: Serine/threonine-protein kinase Pink1, mitochondrial (Tribolium castaneum) (UniProt D6WMX4); assay: Inhibition of Tribolium castaneum PINK1 (1 to 570 residues) assessed as residual activity at 500 nM in presence of 33P-ATP by scintillation counting method relative to control
[19] = molecular target: MAP kinase-activated protein kinase 2 (Homo sapiens) (UniProt P49137); assay: Inhibition of human MAPKAPK2 (46 to 400 residues) assessed as residual activity at 500 nM in presence of 33P-ATP by filter binding assay relative to control
[20] = molecular target: MAP kinase-activated protein kinase 5 (Homo sapiens) (UniProt Q8IW41); assay: Inhibition of human PRAK (1 to 471 residues) assessed as residual activity at 500 nM in presence of 33P-ATP by filter binding assay relative to control
Chain of MAP kinase-activated protein kinase 5 (Homo sapiens) (Q8IW41 whole entry, the tested form may be a part): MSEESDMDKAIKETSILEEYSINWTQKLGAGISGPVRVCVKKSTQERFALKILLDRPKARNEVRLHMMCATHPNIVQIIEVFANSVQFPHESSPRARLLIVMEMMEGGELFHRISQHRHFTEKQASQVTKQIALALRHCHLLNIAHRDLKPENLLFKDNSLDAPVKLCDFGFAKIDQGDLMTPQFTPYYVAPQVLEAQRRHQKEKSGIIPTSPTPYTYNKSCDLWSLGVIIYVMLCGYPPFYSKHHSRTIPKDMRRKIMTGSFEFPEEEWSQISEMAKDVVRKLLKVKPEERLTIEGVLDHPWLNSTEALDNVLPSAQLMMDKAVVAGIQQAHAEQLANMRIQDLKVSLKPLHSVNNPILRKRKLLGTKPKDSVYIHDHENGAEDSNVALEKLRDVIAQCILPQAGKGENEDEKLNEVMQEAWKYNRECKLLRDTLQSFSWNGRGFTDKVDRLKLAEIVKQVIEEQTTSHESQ

[21] = Ratio of EC50 for antiparasitic activity against Cryptosporidium parvum Iowa oocysts infected in human HCT8 cells to IC50 for Cryptosporidium parvum CDPK1; assay type: functional
[22] = molecular target: CDK2/Cyclin A2 (Homo sapiens) (UniProt P24941+P20248); assay: Inhibition of human CDK2 (2 to 298 residues)/cyclinA2 (171 to 432 residues) assessed as residual activity at 500 nM in presence of 33P-ATP by filter binding assay relative to control; assay type: protein-complex assay
[23] = molecular target: MAP/microtubule affinity-regulating kinase 4 (Homo sapiens) (UniProt Q96L34); assay: Inhibition of human MARK4 (1 to 367 residues) assessed as residual activity at 500 nM in presence of 33P-ATP by filter binding assay relative to control
[24] = molecular target: Serine/threonine-protein kinase pim-2 (Homo sapiens) (UniProt Q9P1W9); assay: Inhibition of human PIM2 (2 to 334 residues) assessed as residual activity at 500 nM in presence of 33P-ATP by filter binding assay relative to control
[25] = molecular target: Casein kinase I isoform delta (Homo sapiens) (UniProt P48730); assay: Inhibition of human CK1delta (1 to 415 residues) assessed as residual activity at 500 nM in presence of 33P-ATP by filter binding assay relative to control

Chain of Serine/threonine-protein kinase Chk2 (Homo sapiens) (O96017 whole entry, the tested form may be a part): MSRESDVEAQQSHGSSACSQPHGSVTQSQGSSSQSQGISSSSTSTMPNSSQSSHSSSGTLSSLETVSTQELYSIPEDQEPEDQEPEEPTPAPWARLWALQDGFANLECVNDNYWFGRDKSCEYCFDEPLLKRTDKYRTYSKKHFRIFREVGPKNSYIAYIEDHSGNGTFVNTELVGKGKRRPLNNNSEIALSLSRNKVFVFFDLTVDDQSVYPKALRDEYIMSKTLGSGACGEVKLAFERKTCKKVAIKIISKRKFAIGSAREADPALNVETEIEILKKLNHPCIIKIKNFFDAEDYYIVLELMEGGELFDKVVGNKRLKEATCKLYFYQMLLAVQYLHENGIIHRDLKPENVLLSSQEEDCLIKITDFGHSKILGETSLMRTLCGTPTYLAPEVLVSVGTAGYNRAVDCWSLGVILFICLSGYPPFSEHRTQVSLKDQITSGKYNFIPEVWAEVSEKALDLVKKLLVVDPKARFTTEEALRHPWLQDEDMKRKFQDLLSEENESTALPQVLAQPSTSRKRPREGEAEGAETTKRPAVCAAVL

Activity [1]: 101%
Activity [2]: 128%
Activity [3]: 127%
IC50 [4]: 190 nM
Activity [5]: 89%
Activity [6]: 41%
Activity [7]: 106%
Activity [8]: 111%
Activity [9]: 99%
Activity [10]: 103%
Activity [11]: 115%
Activity [12]: 106%
Activity [13]: 109%
Activity [14]: 118%
Activity [15]: 105%
Activity [16]: 100%
Activity [17]: 115%
Activity [18]: 119%
Activity [19]: 108%
Activity [20]: 105%
Activity [22]: 104%
Activity [23]: 116%
Activity [24]: 101%
Activity [25]: 97%
Structure (SMILES): Cc1cccc(-c2nc(N)sc2-c2ccc3ncccc3n2)c1
Ratio [21]: 14
